Consider one molecule from ChEMBL document CHEMBL5108061, “Lectin-Targeted Prodrugs Activated by Pseudomonas aeruginosa for Self-Destructive Antibiotic Release” (J Med Chem, 2022).

A value given as a limit tells only on which side of the number the result lay.

The nature of series [1]: Metabolic stability in mouse liver microsomes assessed as intrinsic clearance measured per mg protein at 100 uM preincubated for 5 mins followed by NADPH addition and measured upto 60 mins by HPLC-MS/MS analysis. Particulars: time 65 min, read-out: CLH. Format: ADME, Microsome. The gist of the method:
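Mouse liver microsomes (5 μL of 20 mg/mL) were mixed with 2 μL of 100 μM compound in 100 mM phosphate buffer and warmed 5 min at 37 °C. NADPH (10 μL of 20 mM) started the reaction, run in triplicate at 150 rpm. Samples were quenched with acetonitrile at 0–60 min and read by HPLC-MS/MS. Half-life came from linear regression of the 0-min-normalized areas, and CLint was derived from it.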

A short description of series [2]: Stability in human plasma assessed as half life at 1 uM and measured upto 240 mins by HPLC-MS/MS analysis. In kind it is ADME, cell-free. Particulars: 4 h. The method in brief:
(§1)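 Compound at 1 μM final in prewarmed mouse or human plasma (pH 7.4), 37 °C, sampled at 0–240 min; extracted with acetonitrile containing caffeine internal standard; HPLC-MS/MS, peak area normalized to internal standard and time 0; procaine and procainamide controls; ≥3 independent repeats.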

Series [3] in a line: Stability in mouse plasma assessed as half life at 1 uM and measured upto 240 mins by HPLC-MS/MS analysis. Format: ADME, cell-free. The following applies: 4 h. The method in brief: as §1
The nature of series [4]: Drug uptake in human A549 cells assessed as intracellular accumulation at 10 ug/ml incubated for 15 to 60 mins by HPLC-MS/MS analysis. The following applies: time 15-60 min, dose 10 µg/ml. In kind it is ADME, cell-based. The gist of the method:
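A549 cells grown to 95% confluence in DMEM/10% FCS, exposed to 10 μg/mL compound for 15, 30 and 60 min at 37 °C; washed twice with PBS, lysed in MeOH; medium, washes and extracts extracted with MeOH containing caffeine internal standard and quantified by HPLC-MS/MS against calibration/QC samples; technical duplicates, two biological replicates.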

The subject of another series is Pseudomonas aeruginosa. Kind of series: Antibacterial activity against Pseudomonas aeruginosa PA14 assessed inhibition of bacterial growth incubated for 18 to 20 hrs by broth microdilution method. In kind it is functional. Particulars: time 18-20 hrs. The gist of the method: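 Broth microdilution per EUCAST in Müller-Hinton broth II, no matrix preincubation. […] Inoculum from overnight LB-agar colonies adjusted to OD600 0.08–0.13, diluted 1:100, final 5 × 10^5 cfu/mL.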

Series [5] in a line: Metabolic stability in mouse liver microsomes assessed as half life at 100 uM preincubated for 5 mins followed by NADPH addition and measured upto 60 mins by HPLC-MS/MS analysis. Particulars: time 65 min. In kind it is ADME, Microsome. The method in brief: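 Thawed mouse liver microsomes (20 mg/mL stock) were pre-incubated with compound (100 μM stock) in 100 mM phosphate buffer for 5 min at 37 °C. Reactions were started with NADPH (20 mM stock) and run in triplicate at 37 °C with shaking. Samples taken at 0, 5, 15, 30 and 60 min were quenched with acetonitrile and analysed by HPLC-MS/MS. Peak areas were normalised to 0 min, and half-life came from linear regression.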
(Liver microsomes are vesicles of endoplasmic reticulum, rich in cytochrome P450 enzymes.)

For orientation: MIC means the lowest concentration found to suppress growth. Read a low MIC as a more susceptible organism. What is called half-life is the time needed for the level to fall by half in the phase considered. Consider `Cl.N[C@H]1CCN(c2cc3c(cc2F)c(=O)c(C(=O)O)cn3C2CC2)C1`, for which the microsomal CLint at 100 µM in series [1] was below 23 µL/min/mg. Also, the t1/2 is 2.25 h in series [2] and above 4 h in series [3]. Besides, the Drug uptake in series [4] is 2000 ng/mL. In addition, the MIC against Pseudomonas aeruginosa turned out to be 0.027 µM. The half-life at 100 µM in series [5] is above 1 h.
